ALR inh: inhibitors of human ALR sulfhydryl oxidase, primary screen, biochemical, H2O2 detection, HRP-luminol luminescence, single point; FAD-linked sulfhydryl oxidase ALR (Homo sapiens), P55789; purified ALR, DTT oxidation; inhibition, % (concentration not given with the values); actives 3.8% (n = 290,000); AID 485317, 2010;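 active = mean replicate inhibition above about 79%, with every replicate also reaching it, limit read from the data; inconclusive = only one of the two criteria met; inactive = mean below limit and not every replicate reaching it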
Rtt109 Vps75: inhibitors of C. albicans Rtt109/Vps75 HAT, primary screen, biochemical, ThioGlo CoA-SH fluorescence, plate reader; AID 540336, 2011; Histone acetyltransferase RTT109 (Candida albicans (strain SC5314 / ATCC MYA-2876)), …; purified Rtt109/Vps75, 4 h; actives 0.16% (n = 330,000); inhibition, % at 34.9 µM;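 active = inhibition of at least 50% in every replicate; inconclusive = best replicate reaches 50% inhibition but some replicates fall short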
HDAC3 inh: HDAC3 deacetylase inhibitors, primary screen, biochemical, fluorescence, cell-free homogeneous | Histone deacetylase 3 (Homo sapiens), O15379 | recombinant HDAC3, fluorogenic peptide/trypsin coupled | inhibition, % at 8.3 µM | actives 0.15% (n = 320,000); in the data active = inhibition above about 26%, passing the limit was not always enough; inconclusive = no clear call, values can overlap the other calls
UCH37 DUB inh: inhibitors of human UCH37 deubiquitinase, primary screen, biochemical, Ub-AMC cleavage, fluorescence. purified proteasome/UCH37. AID 588478, 2011. actives 0.33% (n = 330,000). inhibition, % (concentration not given with the values). Ubiquitin carboxyl-terminal hydrolase isozyme L5 (Homo sapiens), Q9Y5K5;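 active = mean inhibition over replicate wells above about 20%, limit read from the data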
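system = Proteasome-associated human UCH37 deubiquitinase | amount = 0.15 nM proteasome as dispensed | medium = pH 7.4 Tris-HCl (50 mM) with ovalbumin, ATP-MgCl2, DTT | incubation = 30 min preincubation with enzyme, 25 min cleavage at room temperature | detection = AMC fluorescence 355/460 nm | read-out basis = percent inhibition | controls = no-proteasome and no-compound wells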
FAS-TE inh: FAS thioesterase domain inhibitors, primary screen, biochemical, fluorescence intensity, uHTS; Fatty acid synthase (Homo sapiens), P49327; recombinant FAS-TE, OMFH fluorogenic substrate, fluorescence endpoint; inhibition, % at 15 µM; actives 0.67% (n = 360,000); AID 602261, 2012;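 active = compounds whose normalised, plate-corrected inhibition of enzyme fluorescence in the single-dose primary screen is 50% or more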
PfM18AAP inh: PfM18AAP inhibitors, malaria aminopeptidase, primary screen, biochemical, QFRET, recombinant enzyme. H-Glu-NHMec fluorogenic cleavage. inhibition, % at 7.35 µM. AID 1822, 2009. M18 aspartyl aminopeptidase (Plasmodium falciparum 3D7). actives 1.2% (n = 290,000);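 active = inhibition above the campaign mean inhibition over all tested compounds plus 3 SD, cut at about 28% in these data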
FAS-TE conf: FAS thioesterase domain inhibitors, confirmation, biochemical, fluorescence intensity, single concentration; shares compounds with FAS-TE inh; recombinant FAS-TE, OMFH fluorogenic substrate; inhibition, % at 15 µM; actives 45% (n = 2,300);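 active = compounds inhibiting the enzyme by at least 50% at 15 µM in any one of the replicates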
Large screens that a line does not name were inactive (follow-up assays come after a bar, where shown). The list is not random: actives were taken first. Their share in the collection is about 4.6%.

O=C(/C=C/c1cccc([N+](=O)[O-])c1)N1CCN(S(=O)(=O)c2cccs2)CC1	FAS-TE inh 77 | FAS-TE conf 83
COc1ccc(C(=O)Oc2cc(C=NNS(=O)(=O)c3ccccc3)ccc2OC)cc1	none (no result: ALR inh, Rtt109 Vps75, HDAC3 inh, FAS-TE inh, PfM18AAP inh)
CC(CC(=O)Nc1ccc(Cl)c(C(F)(F)F)c1)=NNC(=O)c1cccc(O)c1	none (no result: ALR inh, Rtt109 Vps75, HDAC3 inh, FAS-TE inh, PfM18AAP inh)
O=C(NN=Cc1c[nH]c2ccccc12)c1cccs1	none (no result: ALR inh, Rtt109 Vps75, HDAC3 inh, FAS-TE inh, PfM18AAP inh)
COc1ccc(-c2nn(-c3ccccc3)cc2/C=N/NC(=S)NC(C)C)cc1OC	HDAC3 inh inconclusive, FAS-TE inh 56 (no result: UCH37 DUB inh) | FAS-TE conf inactive
CC(=NNC(=O)c1cc(C(C)(C)C)[nH]n1)C12CC3CC(CC(C3)C1)C2	none (no result: ALR inh, Rtt109 Vps75, HDAC3 inh, FAS-TE inh, PfM18AAP inh)
COc1cccc(-c2cc(C(=O)Nc3ccc([N+](=O)[O-])cn3)c3ccccc3n2)c1	FAS-TE inh 52 (no result: ALR inh) | FAS-TE conf inactive
CCOc1ccccc1NC(=O)CSC1=C(C#N)C(c2ccco2)C(C(=O)Nc2nc3ccccc3s2)=C(C)N1 (stereo unspecified)	FAS-TE inh 81 | FAS-TE conf inactive
O=C(COC(=O)c1ccc(S(=O)(=O)N2CCOCC2)cc1)Nc1nc(-c2ccccc2)cs1	none
O=C(NC1CCCCC1)N(c1ccccc1)c1nnc(-c2cccc([N+](=O)[O-])c2)s1	FAS-TE inh 70 (no result: ALR inh, Rtt109 Vps75, HDAC3 inh, UCH37 DUB inh, PfM18AAP inh) | FAS-TE conf 63
Cc1ccc(SC[C@H](C)CN2CC[C@H](C)CCC2=O)cc1	none (no result: UCH37 DUB inh)
CCc1cccc(CC)c1NC(=O)/C(C#N)=C/c1ccccc1C(F)(F)F	FAS-TE inh 54 | FAS-TE conf 61
COC(=O)COc1ccc(C=NNS(=O)(=O)c2ccccc2)cc1	none (no result: ALR inh, Rtt109 Vps75, HDAC3 inh, FAS-TE inh, PfM18AAP inh)
O=C(COc1ccc([N+](=O)[O-])cc1)NCCC1=CCCCC1	FAS-TE inh 63 | FAS-TE conf 64
Cc1ccccc1-n1c(SCC(=O)N/N=C/C=C/c2ccccc2[N+](=O)[O-])nc2ccccc2c1=O	FAS-TE inh 79 (no result: UCH37 DUB inh) | FAS-TE conf inactive
COc1cccc(OCc2cc(C=Nn3cncn3)ccc2OC)c1	none (no result: ALR inh, Rtt109 Vps75, HDAC3 inh, FAS-TE inh, PfM18AAP inh)
Cc1cccc(N2C(=O)N3[C@H](c4ccc(Br)cc4)[C@@H]4C(=O)N(C(C)(C)C)C(=O)[C@@H]4[C@]3(Cc3ccc(Cl)cc3)C2=O)c1	FAS-TE inh 89.0 | FAS-TE conf inactive
COc1ccc(NS(=O)(=O)c2cc(NC(=O)c3cnc(C)cn3)ccc2N2CCCCC2)cc1	FAS-TE inh 55 | FAS-TE conf inactive
Oc1c(C=C2N=c3ccccc3=N2)sc(=S)n1-c1ccc2ccccc2c1	none
COc1ccccc1N1CCN(N=Cc2cccnc2)CC1	none (no result: ALR inh, Rtt109 Vps75, HDAC3 inh, FAS-TE inh, PfM18AAP inh)
O=C(NC(Nc1ncc(S(=O)(=O)c2ccc([N+](=O)[O-])cc2)s1)(C(F)(F)F)C(F)(F)F)c1ccc(Cl)cc1	FAS-TE inh 61 (no result: UCH37 DUB inh) | FAS-TE conf 44
COc1ccc([C@@H]2[C@@H]3C(=O)N(C(C)(C)C)C(=O)[C@@H]3[C@]3(Cc4ccc(Cl)cc4)C(=O)N(c4ccc(Br)cc4)C(=O)N23)cc1	FAS-TE inh 87.6 | FAS-TE conf 55.0
O=C(Cc1ccccc1)NN=Cc1cccs1	none (no result: ALR inh, Rtt109 Vps75, HDAC3 inh, FAS-TE inh, PfM18AAP inh)
O=C(N/N=C/c1ccncc1)c1ccncc1	none (no result: ALR inh, HDAC3 inh, UCH37 DUB inh, PfM18AAP inh)
C[C@@H]1CCCCO[C@H](CN(C)C(=O)Nc2ccc3c(c2)OCO3)[C@H](C)CN([C@@H](C)CO)C(=O)c2cc(NS(=O)(=O)c3ccc(Cl)cc3)ccc2O1	FAS-TE inh 59 (no result: ALR inh, Rtt109 Vps75, HDAC3 inh, UCH37 DUB inh, PfM18AAP inh) | FAS-TE conf inactive
COc1ccc([C@@H]2[C@@H]3C(=O)N(C(C)(C)C)C(=O)[C@@H]3[C@]3(Cc4ccc(Cl)cc4)C(=O)N(c4ccc(OC)cc4)C(=O)N23)cc1	FAS-TE inh 92.4 (no result: PfM18AAP inh) | FAS-TE conf inactive
COc1ccc(CN2CC(=O)N3[C@H]4c5cc(C)ccc5OC[C@@H]4[C@H](c4ccccc4)[C@]3(C)C2=O)cc1	none (no result: PfM18AAP inh)
O=c1oc(-c2ccc(Cl)cc2[N+](=O)[O-])nc2ccccc12	FAS-TE inh 62 (no result: ALR inh, Rtt109 Vps75, HDAC3 inh, UCH37 DUB inh, PfM18AAP inh) | FAS-TE conf inactive
CC1CN(C(=NS(=O)(=O)c2ccccc2)c2ccccc2)CC(C)O1 (stereo unspecified)	none (no result: ALR inh, Rtt109 Vps75, HDAC3 inh, FAS-TE inh, PfM18AAP inh)
O=C(CCNC(=O)c1ccc([N+](=O)[O-])cc1)NCCC1=CCCCC1	FAS-TE inh 76 (no result: PfM18AAP inh) | FAS-TE conf 83
COC(=O)c1sc2ccccc2c1NC(=O)c1ccc(S(=O)(=O)N2CCCC(C)C2)cc1 (stereo unspecified)	FAS-TE inh 52 | FAS-TE conf inactive
COc1cc2c(cc1NC(=O)c1ccncc1)oc1ccccc12	none
CCCC(C)NC(=O)c1ccc2[nH]c3c(c2c1)CC(C)CC3 (stereo unspecified)	none
O=C(Nc1nc(-c2ccc(S(=O)(=O)N3CCCC3)cc2)cs1)C1COc2ccccc2O1 (stereo unspecified)	FAS-TE inh 90 | FAS-TE conf 43
O=C(Nc1ncc(S(=O)(=O)c2ccc([N+](=O)[O-])cc2)s1)c1cccc2ccccc12	FAS-TE inh 56 (no result: UCH37 DUB inh) | FAS-TE conf inactive
CCC1CCCCN1c1ccc([N+](=O)[O-])cc1/C=N/NC(=O)Cn1c2ccccc2c(=O)c2ccccc21 (stereo unspecified)	FAS-TE inh 60 (no result: UCH37 DUB inh) | FAS-TE conf inactive
NC(=O)NN=C1c2ccccc2-c2c(C(N)=O)cccc21	none (no result: ALR inh, Rtt109 Vps75, HDAC3 inh, FAS-TE inh, PfM18AAP inh)
Cc1c(Cl)ccc2c1NC(=O)[C@]21N[C@@H](Cc2ccccc2)[C@H]2C(=O)N(c3ccc(F)cc3)C(=O)[C@H]21	HDAC3 inh inconclusive, FAS-TE inh 76.3 | FAS-TE conf inactive
Cc1ccc(Nc2nnc(-c3ccc(N4CCOCC4)c([N+](=O)[O-])c3)c3ccccc23)cc1	FAS-TE inh 64 | FAS-TE conf inactive
O=S(=O)(c1ccc(-c2csc(Nc3ccc(F)cc3)n2)cc1)N1CCCC1	FAS-TE inh 65 (no result: ALR inh) | FAS-TE conf 46
C[C@@H]1CCCCO[C@H](CN(C)C(=O)Nc2ccc3c(c2)OCO3)[C@@H](C)CN([C@H](C)CO)C(=O)c2cc(NS(=O)(=O)c3ccc(F)cc3)ccc2O1	none (no result: ALR inh, Rtt109 Vps75, HDAC3 inh, UCH37 DUB inh, PfM18AAP inh)
O=C(CSc1cccs1)Nc1cccc2ccccc12	none (no result: ALR inh, HDAC3 inh)
Nc1c(Cl)cc(-c2csc(N3CCCC3c3nc4cc(Cl)c(N5CCCCC5)cc4n3CCOCCO)n2)cc1Cl (stereo unspecified)	FAS-TE inh 70 (no result: PfM18AAP inh) | FAS-TE conf inactive
C[C@@]12C(=O)N(Cc3ccc(F)cc3)CC(=O)N1[C@H]1c3cc(Cl)ccc3OC[C@@H]1[C@@H]2c1ccccc1	FAS-TE inh 84 (no result: PfM18AAP inh) | FAS-TE conf inactive

Source: PubChem
